The test system of experiment [1] is HeLa. Briefly: Cytotoxicity against human HeLa S3 cells by Giemsa staining. In kind it is functional.
Experiment [2] has as its system L1210. Kind of experiment: Cytotoxicity against mouse L1210 cells by Giemsa staining. In kind it is functional.
Experiment [3] deals with HL-60. Briefly: Cytotoxicity against human HL60 cells by Giemsa staining. It counts as functional.
Experiment [4] has as its system Nadsonia fulvescens. Kind of experiment: Antifungal activity against Nadsonia fulvescens ATCC 24236 upto 100 ug/mL after 24 hrs by microtiter plate assay. It counts as functional, organism-based. Summed up:
(§1)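 Broth microdilution in microtiter plates, following an earlier published method. Each test fungus was inoculated at 1×10^5 spores/mL. Plates were incubated for 24 h at 27 °C, and antifungal activity was then scored.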

In experiment [5] the test system is Eremothecium coryli. Kind of experiment: Antifungal activity against Nematospora coryli ATCC 10647 upto 100 ug/mL after 24 hrs by microtiter plate assay. It counts as functional, organism-based. The method, boiled down: as §1
Experiment [6] deals with Fusarium oxysporum. Briefly: Antifungal activity against Fusarium oxysporum CBS 149.25 upto 100 ug/mL after 24 hrs by microtiter plate assay. It counts as functional, organism-based. The method, boiled down: as §1
Experiment [7] has as its system Paecilomyces variotii. Kind of experiment: Antifungal activity against Paecilomyces variotii ETH 114646 upto 100 ug/mL after 24 hrs by microtiter plate assay. It counts as functional, organism-based. The method, boiled down:
as §1

For experiment [8], the system named is Rhodotorula glutinis. Briefly: Antifungal activity against Rhodotorula glutinis ATCC 26085 upto 100 ug/mL after 24 hrs by microtiter plate assay. In kind it is functional, organism-based. The method, boiled down: as §1
Experiment [9] has as its system Nadsonia fulvescens. Briefly: Antifungal activity against Nadsonia fulvescens ATCC 24236 after 24 hrs by microtiter plate assay. In kind it is functional. The following applies: ATCC 24236, 24 h. The method, boiled down: as §1
For experiment [10], the system named is Eremothecium coryli. Kind of experiment: Antifungal activity against Nematospora coryli ATCC 10647 after 24 hrs by microtiter plate assay. In kind it is functional. The settings on record: ATCC 10647, 24 h. Summed up: as §1
The subject of experiment [11] is Paecilomyces variotii. Kind of experiment: Antifungal activity against Paecilomyces variotii ETH 114646 after 24 hrs by microtiter plate assay. It counts as functional. The method, boiled down:
as §1

Experiment [12] relates to Rhodotorula glutinis. Kind of experiment: Antifungal activity against Rhodotorula glutinis ATCC 26085 after 24 hrs by microtiter plate assay. In kind it is functional. The settings on record: ATCC 26085, 24 h. Summed up:
as §1

Structures are written as SMILES. In brackets after ≈: the same amount, converted by molar mass. Activity calls are given as the source filed them. The rule behind the calls is not given here.

`CCCCC(O)/C=C(C)/C=C/C=C/C(=O)N1CCCC1CO` (configuration not stated) [VIRIDITIN]: the IC90 in [1], in experiment [2] and in [3] was 25 µg/mL (≈ 81.3 µM) in each case. The outcome in experiment [4], in experiment [5], in experiment [6], in experiment [7] and in [8] was inactive.

`CCCC[C@@H](O)/C=C(C)/C=C/C=C/C(=O)N1CCCC1=O` [PECILOCIN]: the MIC in experiment [9], in [10], in experiment [11] and in experiment [12] was 1 µg/mL (≈ 3.43 µM) in each case.

`CCCCC(/C=C(C)/C=C/C=C/C(=O)N1CCCC1CO)OC` (configuration not stated): the outcome in experiment [4], in experiment [5], in [6], in experiment [7] and in experiment [8] was inactive.
